Experimental data taken from ChEMBL document CHEMBL1821598, “Synthesis, structure-activity relationship and biological evaluation of anticancer activity for novel N-substituted sophoridinic acid derivatives” (Bioorg Med Chem Lett, 2011).
≈ marks a conversion by molar mass, not a printed value. Calls of active or inactive are those of the source. The calls are words filed in the database; no cut-off is given here.

Tests used:
HepG2 [1] = test: Inhibition of cell proliferation of human HepG2 cells at 30 ug/mL after 48 hrs by Sulforhodamine B assay; type: functional; details: HepG2, 48 h
Summary of the method: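 HepG2 cells exposed to test compounds at 30 μg/mL for 48 h. HCPT at 30 μg/mL was the positive control. Proliferation was read by SRB and reported as % inhibition. Values are mean ± SD of three separate experiments.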

[2] = biological target: T1, DNA topoisomerase 1 (Homo sapiens) (UniProt P11387); test: Inhibition of DNA topoisomerase 1 using DNA substrate after 0.5 hrs by gel electrophoresis
T1 sequence (whole entry): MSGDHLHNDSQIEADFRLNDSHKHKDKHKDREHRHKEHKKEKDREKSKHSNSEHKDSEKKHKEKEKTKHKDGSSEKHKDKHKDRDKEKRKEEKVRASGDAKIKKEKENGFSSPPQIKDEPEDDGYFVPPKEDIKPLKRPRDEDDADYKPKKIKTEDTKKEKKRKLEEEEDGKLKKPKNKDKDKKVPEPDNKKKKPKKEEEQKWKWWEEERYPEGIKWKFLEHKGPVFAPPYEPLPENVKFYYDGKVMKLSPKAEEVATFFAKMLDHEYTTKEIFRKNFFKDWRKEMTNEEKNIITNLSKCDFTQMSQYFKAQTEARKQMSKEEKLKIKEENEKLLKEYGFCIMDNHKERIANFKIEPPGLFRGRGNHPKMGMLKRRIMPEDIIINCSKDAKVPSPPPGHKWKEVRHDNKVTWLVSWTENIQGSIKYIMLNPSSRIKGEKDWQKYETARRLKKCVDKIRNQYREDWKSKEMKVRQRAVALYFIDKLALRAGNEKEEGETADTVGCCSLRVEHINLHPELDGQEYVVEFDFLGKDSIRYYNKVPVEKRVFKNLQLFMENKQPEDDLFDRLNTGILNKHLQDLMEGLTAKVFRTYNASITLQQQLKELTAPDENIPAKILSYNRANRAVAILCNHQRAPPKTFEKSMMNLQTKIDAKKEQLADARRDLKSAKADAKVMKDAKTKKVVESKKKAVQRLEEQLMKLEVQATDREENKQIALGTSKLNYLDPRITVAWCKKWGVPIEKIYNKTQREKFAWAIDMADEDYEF
Summary of the method: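 Run over a range of concentrations, with HCPT as positive control.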

HepG2 [3] = test: Cell cycle arrest in human HepG2 cells assessed as accumulation at G2/M phase at 20 ug/mL after 4 hrs by flow cytometry (Rvb= 11.5%); type: functional
Summary of the method: (§1)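 HepG2 cells incubated with or without compound at 20 μg/mL for 4, 12 or 24 h. Cell cycle distribution (G0/G1, S, G2/M) was read from DNA content by flow cytometry. Untreated cells served as control.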

HepG2 [4] = test: Cell cycle arrest in human HepG2 cells assessed as accumulation at G0/G1 phase at 20 ug/mL after 4 hrs by flow cytometry (Rvb= 63.1%); type: functional; summary of the method: as §1
HepG2 [5] = test: Cell cycle arrest in human HepG2 cells assessed as accumulation at G0/G1 phase at 20 ug/mL after 12 hrs by flow cytometry (Rvb= 63.1%); type: functional; summary of the method: as §1
HepG2 [6] = test: Cell cycle arrest in human HepG2 cells assessed as accumulation at S phase at 20 ug/mL after 12 hrs by flow cytometry (Rvb= 25.4%); type: functional; summary of the method: as §1
MCF7 = test: Inhibition of cell proliferation of human MCF7 cells at 30 ug/mL after 48 hrs by Sulforhodamine B assay; type: functional; details: MCF7, 48 h
Summary of the method: (§2)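 Human tumor cell lines were treated at 30 μg/mL for 48 h. Antiproliferative activity was measured by SRB assay.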

HepG2 [7] = test: Cell cycle arrest in human HepG2 cells assessed as accumulation at G2/M phase at 20 ug/mL after 12 hrs by flow cytometry (Rvb= 11.5%); type: functional; summary of the method: as §1
HepG2 [8] = test: Cell cycle arrest in human HepG2 cells assessed as accumulation at G2/M phase at 20 ug/mL after 24 hrs by flow cytometry (Rvb= 11.5%); type: functional; summary of the method: as §1
HepG2 [9] = test: Cytotoxicity against human HepG2 cells after 48 hrs by Sulforhodamine B assay; type: functional, cell-based; details: for IC50: HepG2, 48 h
Summary of the method: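 HepG2 cells treated at a series of concentrations for 48 h. Cell death was read by sulforhodamine B staining.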

HepG2 [10] = test: Cell cycle arrest in human HepG2 cells assessed as accumulation at G0/G1 phase at 20 ug/mL after 24 hrs by flow cytometry (Rvb= 63.1%); type: functional; summary of the method: as §1
HepG2 [11] = test: Induction of apoptosis in human HepG2 cells assessed as disappearance of nuclear membrane and appearance of apoptotic body at 20 ug/mL after 48 hrs by microscopy relative to control; type: functional, cell-based
Summary of the method: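 HepG2 cells untreated or treated at 20 μg/mL for 48 h. Cells were harvested onto slides and examined by microscopy for apoptotic morphology.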

[12] = Inhibition of cell proliferation of human […] cells at 30 ug/mL after 48 hrs by Sulforhodamine B assay; type: functional; summary of the method: as §2
A549 = test: Inhibition of cell proliferation of human A549 cells at 30 ug/mL after 48 hrs by Sulforhodamine B assay; type: functional; details: A549, 48 h; summary of the method: as §2
HepG2 [13] = test: Cell cycle arrest in human HepG2 cells assessed as accumulation at S phase at 20 ug/mL after 24 hrs by flow cytometry (Rvb= 25.4%); type: functional; summary of the method: as §1
HepG2 [14] = test: Cell cycle arrest in human HepG2 cells assessed as accumulation at S phase at 20 ug/mL after 4 hrs by flow cytometry (Rvb= 25.4%); type: functional; summary of the method: as §1

For `COc1ccc(C(=O)N2C[C@@H]3CCCN4CCC[C@@H]([C@H]34)[C@@H]2CCCC(=O)O)cc1`, the inhibition at 30 µg/mL (HepG2 [1]) was < 5%.
For `O=C(O)CCC[C@H]1[C@H]2CCCN3CCC[C@@H](CN1C(=O)c1ccc(F)cc1)[C@@H]23`, the inhibition at 30 µg/mL (HepG2 [1]) was < 5%.
`CCOC(=O)N1C[C@@H]2CCCN3CCC[C@@H]([C@H]23)[C@@H]1CCCC(=O)O` gave an inhibition at 30 µg/mL (HepG2 [1]) of 19.9%.
For `COc1ccc(CN2C[C@@H]3CCCN4CCC[C@@H]([C@H]34)[C@@H]2CCCC(=O)O)cc1`, the inhibition at 30 µg/mL (HepG2 [1]) was < 5%.
With `O=C1CCC[C@@H]2[C@H]3CCCN4CCC[C@H](CN12)[C@@H]34` [SOPHORIDINE] the inhibition at 30 µg/mL (HepG2 [1]) was 13.8% and the inhibition [2] was “Active”.
Work on `CC(=O)N1C[C@@H]2CCCN3CCC[C@@H]([C@H]23)[C@@H]1CCCC(=O)O` yielded an inhibition at 30 µg/mL (HepG2 [1]) of 11.2%.
Work on `Cc1ccc(C(=O)N2C[C@@H]3CCCN4CCC[C@@H]([C@H]34)[C@@H]2CCCC(=O)O)cc1` yielded an inhibition at 30 µg/mL (HepG2 [1]) of 8.5%.
In the case of `O=C(O)CCC[C@H]1[C@H]2CCCN3CCC[C@@H](CN1C(=O)CBr)[C@@H]23`, the Activity (HepG2 [3]) is reported as 9.43%, the Activity (HepG2 [4]) is reported as 50.4% and the Activity (HepG2 [5]) is reported as 53.8%. For the same compound, the Activity (HepG2 [6]) was 38.3%, the inhibition at 30 µg/mL (HepG2 [1]) was 88% and the inhibition [2] was “Active”. For the same compound, the inhibition at 30 µg/mL (MCF7) was 73.3%, the Activity (HepG2 [7]) was 7.88% and the Activity (HepG2 [8]) was 10.4%. The inhibition (HepG2 [9]) was “Dose-dependent effect”, the IC50 (HepG2 [9]) was 15.4 µg/mL (≈ 39.8 µM) and the Activity (HepG2 [10]) was 47.7%. The Activity (HepG2 [11]) was “Active”, the inhibition at 30 µg/mL [12] was 68% and the inhibition at 30 µg/mL (A549) was 40%. For the same compound, the Activity (HepG2 [13]) was 41.8% and the Activity (HepG2 [14]) was 40.2%.
With `O=C(O)CCC[C@@H]1NC[C@@H]2CCCN3CCC[C@H]1[C@H]23` [SOPHORIDINIC ACID] the inhibition at 30 µg/mL (HepG2 [1]) was 10.3%.
In the case of `O=C(O)CCC[C@H]1[C@H]2CCCN3CCC[C@@H](CN1S(=O)(=O)c1ccccc1)[C@@H]23`, the inhibition at 30 µg/mL (HepG2 [1]) is reported as < 5%.
Work on `COc1cc(C(=O)N2C[C@@H]3CCCN4CCC[C@@H]([C@H]34)[C@@H]2CCCC(=O)O)cc(OC)c1OC` yielded an inhibition at 30 µg/mL (HepG2 [1]) of 11.8%.
In the case of `Cc1ccc(CN2C[C@@H]3CCCN4CCC[C@@H]([C@H]34)[C@@H]2CCCC(=O)O)cc1`, the inhibition at 30 µg/mL (HepG2 [1]) is reported as < 5%.
For `COc1ccc(C(=O)N2C[C@@H]3CCCN4CCC[C@@H]([C@H]34)[C@@H]2CCCC(=O)O)cc1[N+](=O)[O-]`, the inhibition at 30 µg/mL (HepG2 [1]) was < 5%.
In the case of `Cc1ccc(S(=O)(=O)N2C[C@@H]3CCCN4CCC[C@@H]([C@H]34)[C@@H]2CCCC(=O)O)cc1`, the inhibition at 30 µg/mL (HepG2 [1]) is reported as 13.4%.
With `O=C(O)CCC[C@H]1[C@H]2CCCN3CCC[C@@H](CN1C(=O)c1ccccc1)[C@@H]23` the inhibition at 30 µg/mL (HepG2 [1]) was < 5%.
In the case of `O=C(O)CCC[C@H]1[C@H]2CCCN3CCC[C@@H](CN1C(=O)c1cccc([N+](=O)[O-])c1)[C@@H]23`, the inhibition at 30 µg/mL (HepG2 [1]) is reported as < 5%.
With `CC(C)(C)C(=O)N1C[C@@H]2CCCN3CCC[C@@H]([C@H]23)[C@@H]1CCCC(=O)O` the inhibition at 30 µg/mL (HepG2 [1]) was 41.1%, the inhibition (HepG2 [9]) was “Dose-dependent effect” and the IC50 (HepG2 [9]) was 43.6 µg/mL (≈ 124 µM).
In the case of `CC[C@@]1(O)C(=O)OCc2c1cc1n(c2=O)Cc2cc3cc(O)ccc3nc2-1` [HYDROXYCAMPTOTHECIN], the inhibition at 30 µg/mL (HepG2 [1]) is reported as 92%.
Work on `CC(Br)C(=O)N1C[C@@H]2CCCN3CCC[C@@H]([C@H]23)[C@@H]1CCCC(=O)O` (stereo partly drawn) yielded an inhibition at 30 µg/mL (HepG2 [1]) of 15.6%.
Work on `O=C(O)CCC[C@H]1[C@H]2CCCN3CCC[C@@H](CN1C(=O)c1ccc4c(c1)OCO4)[C@@H]23` yielded an inhibition at 30 µg/mL (HepG2 [1]) of 11.4%.
For `O=C(O)CCC[C@H]1[C@H]2CCCN3CCC[C@@H](CN1C(=O)c1ccc(F)c([N+](=O)[O-])c1)[C@@H]23`, the inhibition at 30 µg/mL (HepG2 [1]) was 7.7%.
Work on `O=C(O)CCC[C@H]1[C@H]2CCCN3CCC[C@@H](CN1C(=O)OCc1ccccc1)[C@@H]23` yielded an inhibition at 30 µg/mL (HepG2 [1]) of 8.4%.
With `Cc1c(C(=O)N2C[C@@H]3CCCN4CCC[C@@H]([C@H]34)[C@@H]2CCCC(=O)O)cccc1[N+](=O)[O-]` the inhibition at 30 µg/mL (HepG2 [1]) was 8.9%.
With `COC(=O)N1C[C@@H]2CCCN3CCC[C@@H]([C@H]23)[C@@H]1CCCC(=O)O` the inhibition at 30 µg/mL (HepG2 [1]) was 7.8%.
